Laboratory results from ChEMBL document CHEMBL1151163, “New chromanone acids with antibacterial activity from Calophyllum brasiliense” (J Nat Prod, 2004).
Converted amounts (≈) assume the structure as drawn.

Legend:
KB = assay: Cytotoxicity against human KB cells; format: functional, cell-based
How it was run: (§1)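 Cytotoxicity followed previously published protocols. KB cells (HeLa-derived, ATCC CCL 17) used podophyllotoxin as the positive control. Jurkat T helper cells (ATCC TIB 152) used helenalin. Myosarcoma cells used aculeatin A.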

[1] = tested on: Staphylococcus epidermidis; assay: Antimicrobial activity against Staphylococcus epidermidis ATCC 12228 by doubling dilution method; format: functional
How it was run: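 Twofold serial (doubling) dilution susceptibility test following a previously published protocol, with chloramphenicol as the positive control.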

Jurkat = assay: Cytotoxicity against human Jurkat T cells; format: functional, cell-based; how it was run: as §1
[2] = Cytotoxicity against Myosarcoma cells; format: functional, cell-based; how it was run: as §1

C=C(C)[C@@H]1C[C@@H](CC2(CC=C(C)C)C(=O)C3=C(O)[C@@H](C)[C@@H](C)OC3=C(C(CC(=O)O)c3ccccc3)C2=O)C1(C)C (relative stereo) [BRASILIENSOPHYLLIC ACID A]
IC50 (KB): > 20 µg/mL | MIC [1]: 16 µg/mL (≈ 28.5 µM) | IC50 (Jurkat): > 20 µg/mL | IC50 [2]: > 20 µg/mL

C=C(C)[C@@H]1C[C@@H](CC2(CC=C(C)C)C(=O)C(C(CC(=O)O)c3ccccc3)=C3O[C@H](C)[C@@H](C)C(=O)C3=C2O)C1(C)C (relative stereo) [BRASILIENSOPHYLLIC ACID B]
IC50 (KB): > 20 µg/mL | MIC [1]: 16 µg/mL (≈ 28.5 µM) | IC50 (Jurkat): > 20 µg/mL | IC50 [2]: > 20 µg/mL

C=C(C)[C@@H]1C[C@@H](CC2(CC=C(C)C)C(=O)C3=C(O)[C@@H](C)[C@H](C)OC3=C(C(CC(=O)O)c3ccccc3)C2=O)C1(C)C (relative stereo) [ISOBRASILIENSOPHYLLIC ACID A]
IC50 (KB): > 20 µg/mL | MIC [1]: 16 µg/mL (≈ 28.5 µM) | IC50 (Jurkat): > 20 µg/mL | IC50 [2]: > 20 µg/mL

C=C(C)[C@@H]1C[C@@H](CC2(CC=C(C)C)C(=O)C(C(CC(=O)O)c3ccccc3)=C3O[C@@H](C)[C@@H](C)C(=O)C3=C2O)C1(C)C (relative stereo) [ISOBRASILIENSOPHYLLIC ACID B]
IC50 (KB): > 20 µg/mL | MIC [1]: 16 µg/mL (≈ 28.5 µM) | IC50 (Jurkat): > 20 µg/mL | IC50 [2]: > 20 µg/mL

CCCCCCCCCCCCC[C@@H]1C[C@@H](O)C[C@]2(CCC3(C=CC(=O)C=C3)O2)O1 [ACULEATIN A]
IC50 [2]: 0.3 µg/mL (≈ 0.717 µM)

O=C(N[C@H](CO)[C@H](O)c1ccc([N+](=O)[O-])cc1)C(Cl)Cl [CHLORAMPHENICOL]
MIC [1]: 4 µg/mL (≈ 12.4 µM)

C=C1C(=O)O[C@@H]2C[C@@H](C)[C@@H]3C=CC(=O)[C@@]3(C)[C@@H](O)[C@H]12 [HELENALIN]
IC50 (Jurkat): 0.03 µg/mL (≈ 0.114 µM)

COc1cc([C@@H]2c3cc4c(cc3[C@H](O)[C@H]3COC(=O)[C@H]23)OCO4)cc(OC)c1OC [PODOFILOX]
IC50 (KB): 0.005 µg/mL (≈ 0.0121 µM)
